Laboratory results reported in the RNAGym collection of RNA variant scans (doi:10.1126/science.aae0568).
This sample holds only a part of the variants without activity.

B1: tRNA (parent)
chain: GUUCCGUUGGCGUAAUGGUAACGCGUCUCCCUCCUAAGGAGAAGACUGCGGGUUCGAGUCCCGUACGGAACG

Variants of: B1
Assay: yeast fitness relative to wild type (ratio to wild type); higher = fitter; tRNA-Arg(CCU), competitive growth, 37 C, YPD
Method in brief: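 For this measurement, the tRNA-Arg(CCU) gene was varied by chemical synthesis at a 3% per-site mutation rate across 69 sites, and each variant was placed at the native genomic locus in Saccharomyces cerevisiae. The pooled strains went through a 24-hour competition in YPD at 37°C in six parallel replicates, with amplicons from start and end populations read by 100-nucleotide paired-end sequencing. Darwinian fitness relative to wild type followed from the change in each genotype's frequency. Genotypes needed ≥ 100 starting reads, and estimates < 0.5 were set to 0.5.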

Row | Variant | yeast fitness
1 | G18A A40G A65G | ≤ 0.5
2 | G18A U28A A42G A45C | ≤ 0.5
3 | G18A C22A C46G U53A C61G A70C | 0.583
4 | G18C A70G | 0.588
5 | G18C A70U | 0.737
6 | G17C G48A C55U | ≤ 0.5
7 | G18C A37G | 0.577
8 | G18C A37C | 0.641
9 | G18C C24G A36C G38C U47C G58C | ≤ 0.5
10 | G18A C34U G67A | ≤ 0.5
11 | G18A C30G A36C G44C | ≤ 0.5
12 | G17C G39C C66U A70U | ≤ 0.5
13 | G18C C22G G39A | ≤ 0.5
14 | G18C C22U C34G A43U | ≤ 0.5
15 | G18A A20U C22U U28A C33U G44C C60A | ≤ 0.5
16 | G17C U26C | 0.698
17 | G18A C33G | ≤ 0.5
18 | G18A C33U | ≤ 0.5
19 | G18C A21G U47A G67C | 0.53
20 | G18A C24U C29U C31U G39C | ≤ 0.5
21 | G18A U26G G48C A65G | ≤ 0.5

Row | Variant | yeast fitness
22 | G18C A36U C61A G63C | ≤ 0.5
23 | G18A C66U | 0.736
24 | G18A C66A | 0.516
25 | G18C A20U C34U A40C C49U U64C C66U | 0.549
26 | G18C A21G | 0.643
27 | G18A A37U G68C | 0.579
28 | G18A C31A G56C A65C | ≤ 0.5
29 | G18A C30U C55G G68A | ≤ 0.5
30 | G18C C22A A65G | ≤ 0.5
31 | G18A G23A C33A A65C | 0.624
32 | G17U C46G U54G | ≤ 0.5
33 | G18A C24U | 0.646
34 | G18A C24G | 0.666
35 | G18C A57G U59A C62U | ≤ 0.5
36 | G18A U26G A40G U59G C62A | ≤ 0.5
37 | G18A G52A A65C | ≤ 0.5
38 | G18A G50C | 0.615
39 | G18A A37G G52C C61A | ≤ 0.5
40 | G18A U19A G56A C60U C61G | ≤ 0.5
41 | G18A U53G | ≤ 0.5
42 | G18C A37G G51A C61U C66A | ≤ 0.5

Row | Variant | yeast fitness
43 | G18A C24G C30U | ≤ 0.5
44 | G18A A20U C27G U47A | ≤ 0.5
45 | G17U G38A G68A | ≤ 0.5
46 | G17C G56C G68A | ≤ 0.5
47 | G18A C22G C24G G50A A69C | ≤ 0.5
48 | G18A U19A | 0.594
49 | G18A C24U G68C | 0.538
50 | G18A C22A C61A A65G | ≤ 0.5
51 | G18A A45C C49U C62G C66U | ≤ 0.5
52 | G17C U28G C30U C61A A69U | ≤ 0.5
53 | G18A C27U | 0.712
54 | G18A C27G | ≤ 0.5
55 | G18C C24G C34U C49A | ≤ 0.5
56 | G18A G41C | 0.658
57 | G18A C29U A45G A70G | ≤ 0.5
58 | G18C A21G C66A | ≤ 0.5
59 | G18A A21U G68A | ≤ 0.5
60 | G18A G39C | 0.757
61 | G18A U32A G44A A65C | ≤ 0.5
62 | G18A U26G G50C G63C | 0.589
63 | G17U A37U A57C | ≤ 0.5

Row | Variant | yeast fitness
64 | G18C A57C | 0.627
65 | G18A A42C | 0.635
66 | G18A A42U | 0.683
67 | G18A C24G C27U C62U A70C | ≤ 0.5
68 | G18A A65U | 0.729
69 | G17C U32G C33U G56A G58A | ≤ 0.5
70 | G18A C31G A40G C49U G52C | 0.618
71 | G18C A40U A70G | 0.632
72 | G18A C33A A36C A43G C55G | ≤ 0.5
73 | G18A G44A U54C G58A G67U | ≤ 0.5
74 | G17C U32C | 0.644
75 | G18A G51A | 0.625
76 | G18C A45C | 0.695
77 | G18A G52A C55G | 0.571
78 | G18C C22G A69C | ≤ 0.5
79 | G17C G44C C66U | ≤ 0.5
80 | G18C A40C C61U | ≤ 0.5
81 | G18A C34G U54C | ≤ 0.5
82 | G18C A21U C30G A69C | 0.555
83 | G17C U26C U28C C29G A42C G51A | ≤ 0.5
